Active and inactive are the calls of the source. The calls are words filed in the database; no cut-off is given here.
Columns and labels:
[1] = Stability in rat liver microsomes assessed as compound remaining at 30 mins; assay type: ADME, Microsome; settings: read-out: Stability
Method in brief: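 Compound incubated with rat liver microsomes for 30 min. Result given as percent of parent compound remaining at t = 30 min.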

[2] = target: Matrix metalloproteinase-9 (Homo sapiens, UniProt P14780); test: Inhibition of MMP-9 using OmniMMP as substrate
Matrix metalloproteinase-9, sequence (P14780 whole entry): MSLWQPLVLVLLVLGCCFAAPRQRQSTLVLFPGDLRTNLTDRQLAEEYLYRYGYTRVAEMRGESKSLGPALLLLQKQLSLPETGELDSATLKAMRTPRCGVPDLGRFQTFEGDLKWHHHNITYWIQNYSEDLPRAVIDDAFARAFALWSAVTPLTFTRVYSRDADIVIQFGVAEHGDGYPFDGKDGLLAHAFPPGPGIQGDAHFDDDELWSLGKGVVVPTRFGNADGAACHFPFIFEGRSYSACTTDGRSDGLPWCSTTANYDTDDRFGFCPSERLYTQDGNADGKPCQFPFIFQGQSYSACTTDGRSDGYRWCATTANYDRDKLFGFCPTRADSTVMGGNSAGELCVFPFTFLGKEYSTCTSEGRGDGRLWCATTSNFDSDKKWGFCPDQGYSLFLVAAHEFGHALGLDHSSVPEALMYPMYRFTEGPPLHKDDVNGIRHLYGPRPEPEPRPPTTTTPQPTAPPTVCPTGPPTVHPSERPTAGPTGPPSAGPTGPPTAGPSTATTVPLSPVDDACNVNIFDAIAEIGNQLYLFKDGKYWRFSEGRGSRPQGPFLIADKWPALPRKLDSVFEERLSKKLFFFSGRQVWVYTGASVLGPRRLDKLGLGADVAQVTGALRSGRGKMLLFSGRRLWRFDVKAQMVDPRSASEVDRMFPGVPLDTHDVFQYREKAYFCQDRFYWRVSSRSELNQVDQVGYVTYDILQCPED

Interstitial collagenase = target: T1, Interstitial collagenase (Homo sapiens, UniProt P03956); test: Inhibition of MMP-1 using OmniMMP as substrate
T1 sequence (P03956 whole entry): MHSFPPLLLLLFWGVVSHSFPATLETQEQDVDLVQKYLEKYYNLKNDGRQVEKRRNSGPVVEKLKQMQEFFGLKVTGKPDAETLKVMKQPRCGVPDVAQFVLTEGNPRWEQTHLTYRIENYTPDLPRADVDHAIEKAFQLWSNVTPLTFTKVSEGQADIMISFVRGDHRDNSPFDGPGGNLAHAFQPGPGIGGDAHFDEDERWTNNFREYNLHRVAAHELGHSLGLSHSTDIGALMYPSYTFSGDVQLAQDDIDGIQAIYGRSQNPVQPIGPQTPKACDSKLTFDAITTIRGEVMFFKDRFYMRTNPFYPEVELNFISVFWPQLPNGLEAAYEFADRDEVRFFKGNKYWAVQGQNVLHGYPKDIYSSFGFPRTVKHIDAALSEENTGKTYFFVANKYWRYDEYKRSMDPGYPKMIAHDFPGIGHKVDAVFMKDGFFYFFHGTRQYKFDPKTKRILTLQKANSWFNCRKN

Plasma = test: Stability in plasma assessed as compound remaining at 3 hrs; assay type: ADME, cell-free
Method in brief: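 Compound incubated in plasma. Result given as percent of compound remaining at 3 hours.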

[3] = target: Voltage-gated inwardly rectifying potassium channel KCNH2 (Homo sapiens, UniProt Q12809); test: Inhibition of human ERG by fluorescence polarization assay
Voltage-gated inwardly rectifying potassium channel KCNH2, sequence (Q12809 whole entry): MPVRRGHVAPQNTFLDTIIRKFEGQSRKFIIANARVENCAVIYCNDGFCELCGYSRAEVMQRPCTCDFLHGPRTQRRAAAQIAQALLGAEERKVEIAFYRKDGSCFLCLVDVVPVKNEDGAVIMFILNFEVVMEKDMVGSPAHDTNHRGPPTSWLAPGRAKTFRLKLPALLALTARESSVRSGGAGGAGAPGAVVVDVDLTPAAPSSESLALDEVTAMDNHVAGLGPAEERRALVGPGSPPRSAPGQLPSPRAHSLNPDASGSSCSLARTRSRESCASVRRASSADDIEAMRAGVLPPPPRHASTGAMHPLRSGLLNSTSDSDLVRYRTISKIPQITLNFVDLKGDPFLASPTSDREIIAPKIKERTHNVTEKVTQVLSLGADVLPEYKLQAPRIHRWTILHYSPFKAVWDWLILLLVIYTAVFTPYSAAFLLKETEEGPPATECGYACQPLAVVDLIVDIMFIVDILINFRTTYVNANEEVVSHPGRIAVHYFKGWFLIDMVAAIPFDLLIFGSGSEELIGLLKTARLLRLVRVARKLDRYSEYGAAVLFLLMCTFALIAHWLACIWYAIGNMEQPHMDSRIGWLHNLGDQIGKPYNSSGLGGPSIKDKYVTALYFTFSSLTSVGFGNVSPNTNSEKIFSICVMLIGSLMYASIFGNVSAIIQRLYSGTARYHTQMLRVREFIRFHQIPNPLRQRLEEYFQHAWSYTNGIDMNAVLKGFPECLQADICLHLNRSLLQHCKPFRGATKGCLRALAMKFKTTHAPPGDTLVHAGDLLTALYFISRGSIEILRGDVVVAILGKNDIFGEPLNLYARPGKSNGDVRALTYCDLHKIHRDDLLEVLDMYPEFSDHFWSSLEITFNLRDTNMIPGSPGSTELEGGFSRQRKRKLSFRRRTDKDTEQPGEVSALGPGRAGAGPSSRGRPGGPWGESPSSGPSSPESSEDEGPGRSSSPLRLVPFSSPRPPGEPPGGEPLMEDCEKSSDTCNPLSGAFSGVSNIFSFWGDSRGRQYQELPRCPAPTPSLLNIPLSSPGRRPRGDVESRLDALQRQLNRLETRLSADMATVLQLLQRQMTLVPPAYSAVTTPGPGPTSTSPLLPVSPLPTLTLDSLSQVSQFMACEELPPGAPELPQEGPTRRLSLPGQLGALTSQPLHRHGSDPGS

[4] = Lipophilicity, Log D of the compound; assay type: physicochemical; settings: octanol/water
[5] = Stability of the compound in presence of UGT; assay type: ADME
Method in brief: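 UGT (glucuronidation) stability assay, incubated for 30 min. Result given as percent of compound remaining at t = 30 min.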

Cytochrome P450 2D6 = Cytochrome P450 2D6 (Homo sapiens, UniProt P10635); test: Inhibition of CYP2D6; assay type: ADME
Cytochrome P450 2D6, sequence (P10635 whole entry): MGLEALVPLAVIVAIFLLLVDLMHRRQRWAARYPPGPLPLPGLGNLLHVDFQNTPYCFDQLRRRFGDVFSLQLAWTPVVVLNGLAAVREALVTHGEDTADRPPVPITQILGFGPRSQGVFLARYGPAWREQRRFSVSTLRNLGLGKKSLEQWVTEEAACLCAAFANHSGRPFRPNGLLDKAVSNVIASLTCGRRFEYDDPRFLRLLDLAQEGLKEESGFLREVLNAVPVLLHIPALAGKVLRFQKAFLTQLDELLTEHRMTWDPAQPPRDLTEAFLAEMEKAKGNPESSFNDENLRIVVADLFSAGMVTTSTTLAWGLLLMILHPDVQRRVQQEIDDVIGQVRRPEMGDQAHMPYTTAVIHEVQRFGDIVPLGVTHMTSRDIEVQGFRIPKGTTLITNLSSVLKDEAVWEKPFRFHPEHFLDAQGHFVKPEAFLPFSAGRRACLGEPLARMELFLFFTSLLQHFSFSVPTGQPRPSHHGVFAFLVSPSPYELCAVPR

Rattus norvegicus [6] = test: Inhibition of Anthrax LT-induced toxicity in Fischer 344 rat assessed as increase in survival at 2.5 mg/kg, iv administered 20 to 30 mins after LT challenge; assay type: functional, organism-based; set-up: dose 2.5 mg/kg
RAW264.7 = test: Cytotoxicity against mouse RAW264.7 cells by MTT assay; assay type: cell-based
Stromelysin-1 = Stromelysin-1 (Homo sapiens, UniProt P08254); test: Inhibition of MMP-3 using OmniMMP as substrate
Stromelysin-1, sequence (P08254 whole entry): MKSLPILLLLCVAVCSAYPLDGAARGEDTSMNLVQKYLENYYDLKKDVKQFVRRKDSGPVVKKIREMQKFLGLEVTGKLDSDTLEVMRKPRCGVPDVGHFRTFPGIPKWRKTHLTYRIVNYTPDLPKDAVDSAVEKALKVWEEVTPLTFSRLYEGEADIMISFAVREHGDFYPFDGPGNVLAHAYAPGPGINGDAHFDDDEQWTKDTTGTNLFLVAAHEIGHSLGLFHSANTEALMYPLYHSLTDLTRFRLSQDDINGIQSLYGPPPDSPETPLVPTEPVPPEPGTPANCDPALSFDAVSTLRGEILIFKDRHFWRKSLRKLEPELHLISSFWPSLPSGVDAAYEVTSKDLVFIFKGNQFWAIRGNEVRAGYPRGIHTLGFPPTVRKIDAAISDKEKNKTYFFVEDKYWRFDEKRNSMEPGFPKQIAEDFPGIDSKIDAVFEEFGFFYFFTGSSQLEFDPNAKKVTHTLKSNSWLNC

Rattus norvegicus [7] = test: Inhibition of Anthrax LT-induced toxicity in Fischer 344 rat assessed as increase in survival at 5 mg/kg, iv administered 20 to 30 mins after LT challenge; assay type: functional, organism-based; set-up: dose 5 mg/kg
[8] = target: Macrophage metalloelastase (Homo sapiens, UniProt P39900); test: Inhibition of MMP-12 using OmniMMP as substrate
Macrophage metalloelastase, sequence (P39900 whole entry): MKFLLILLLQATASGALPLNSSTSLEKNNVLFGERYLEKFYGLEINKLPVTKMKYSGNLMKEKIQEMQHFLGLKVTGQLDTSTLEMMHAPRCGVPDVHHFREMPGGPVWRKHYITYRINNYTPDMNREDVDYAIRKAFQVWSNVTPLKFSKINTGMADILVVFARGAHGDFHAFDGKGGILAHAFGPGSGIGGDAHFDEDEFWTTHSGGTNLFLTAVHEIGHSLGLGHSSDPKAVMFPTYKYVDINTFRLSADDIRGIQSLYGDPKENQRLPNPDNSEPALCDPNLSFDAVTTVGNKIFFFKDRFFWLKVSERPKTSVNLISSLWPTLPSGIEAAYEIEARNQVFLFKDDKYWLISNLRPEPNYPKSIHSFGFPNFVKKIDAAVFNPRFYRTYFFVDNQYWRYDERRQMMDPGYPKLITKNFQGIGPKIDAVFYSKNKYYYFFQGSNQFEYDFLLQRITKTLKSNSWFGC

[9] = target: Matrix metalloproteinase-14 (Homo sapiens, UniProt P50281); test: Inhibition of MMP-14 using OmniMMP as substrate
Lethal factor = target: T2, Lethal factor (Bacillus anthracis, UniProt P15917); test: Inhibition of N-terminal 6-histine tagged Bacillus anthracis LF 263-C terminal catalytic domain using MCA-KKVYPYPME-Dap(Dnp)-NH2 as substrate after 4 hrs by FRET analysis
T2 sequence (P15917 whole entry): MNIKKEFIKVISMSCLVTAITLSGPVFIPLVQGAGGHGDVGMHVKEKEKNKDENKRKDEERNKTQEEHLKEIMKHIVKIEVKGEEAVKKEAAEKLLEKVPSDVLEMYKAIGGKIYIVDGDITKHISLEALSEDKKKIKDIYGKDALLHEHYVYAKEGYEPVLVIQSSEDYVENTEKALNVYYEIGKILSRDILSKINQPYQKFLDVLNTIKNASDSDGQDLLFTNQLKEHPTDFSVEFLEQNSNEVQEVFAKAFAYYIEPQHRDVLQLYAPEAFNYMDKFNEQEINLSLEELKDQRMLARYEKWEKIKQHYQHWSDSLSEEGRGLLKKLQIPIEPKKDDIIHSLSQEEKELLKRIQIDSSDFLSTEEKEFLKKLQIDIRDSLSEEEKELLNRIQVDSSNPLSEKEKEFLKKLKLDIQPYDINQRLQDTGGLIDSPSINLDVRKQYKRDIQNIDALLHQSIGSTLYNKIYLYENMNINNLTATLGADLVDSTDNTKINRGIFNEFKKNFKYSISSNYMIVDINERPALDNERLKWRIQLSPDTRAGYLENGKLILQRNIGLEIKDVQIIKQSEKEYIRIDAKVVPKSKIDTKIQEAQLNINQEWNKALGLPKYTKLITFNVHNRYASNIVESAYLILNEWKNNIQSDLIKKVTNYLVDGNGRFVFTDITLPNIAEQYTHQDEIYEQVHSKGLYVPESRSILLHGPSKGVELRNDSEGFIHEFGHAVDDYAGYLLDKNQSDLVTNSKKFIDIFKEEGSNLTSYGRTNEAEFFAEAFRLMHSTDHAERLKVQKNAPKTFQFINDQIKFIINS

Rattus norvegicus [10] = test: Inhibition of Anthrax LT-induced toxicity in Fischer 344 rat assessed as increase in survival at 1.25 mg/kg, iv administered 20 to 30 mins after LT challenge; assay type: functional, organism-based; set-up: dose 1.25 mg/kg
Oryctolagus cuniculus [11] = test: Cmax in NZW rabbit at 10 mg/kg, sc; assay type: ADME, organism-based; set-up: dose 10 mg/kg, route subcutaneous; settings: in vivo
Method in brief: (§1)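 Single subcutaneous dose of 10 mg/kg given to NZW rabbits in DMSO:PEG400:pH 6 citrate buffer (2:10:88). Plasma drug levels were followed over time, including a 12 h sample. Tmax, Cmax, terminal (β) half-life and AUC to infinity were derived from the plasma concentration–time profile.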

Oryctolagus cuniculus [12] = test: AUC (infinity) in NZW rabbit at 10 mg/kg, sc; assay type: ADME, organism-based, Plasma; set-up: time infinity, dose 10 mg/kg, route subcutaneous; settings: in vivo; method in brief: as §1
Oryctolagus cuniculus [13] = test: Tmax in NZW rabbit at 10 mg/kg, sc; assay type: ADME, organism-based; set-up: dose 10 mg/kg, route subcutaneous; settings: in vivo; method in brief: as §1
Oryctolagus cuniculus [14] = test: Terminal half life in NZW rabbit at 10 mg/kg, sc; assay type: ADME, organism-based; set-up: dose 10 mg/kg, route subcutaneous; settings: in vivo; method in brief: as §1
[15] = Plasma concentration in NZW rabbit at 10 mg/kg, sc at 12 hrs; assay type: ADME, organism-based, Oryctolagus cuniculus; set-up: dose 10 mg/kg, route subcutaneous; method in brief: as §1

Compound: Cc1cc(N[C@H](CCCCNCc2ccc(F)cc2)C(=O)NO)cc(C)c1F
- remaining at 0.5 h [1]: 60%
- Ki [2]: > 50 µM
- Ki (Interstitial collagenase): > 50 µM
- Stability (Plasma): 90%
- IC50 [3]: 1.23 µM
- logD [4]: 2.3
- Stability [5]: 38%
- IC50 (Cytochrome P450 2D6): 1.35 µM
- inhibition (Rattus norvegicus [6]): Active
- CC50 (RAW264.7): 61 µM
- Ki (Stromelysin-1): > 50 µM
- Survival increase (active/not active) (Rattus norvegicus [7]): Active
- Ki [8]: > 50 µM
- Ki [9]: > 50 µM

Compound: CO[C@H](C[C@H](CCCCNCc1ccc(F)cc1)C(=O)NO)c1ccc(F)cc1
- remaining at 0.5 h [1]: 91%
- Ki [2]: 21 µM
- Ki (Interstitial collagenase): 33 µM
- logD [4]: 2.4
- Stability [5]: 99%
- CC50 (RAW264.7): 55 µM
- Ki (Stromelysin-1): > 50 µM
- Survival increase (active/not active) (Rattus norvegicus [7]): Active
- Ki [8]: 2.3 µM
- Ki [9]: > 50 µM

Compound: Cc1cc(O[C@H](CCCCNCc2ccc(F)cc2)C(=O)NO)cc(C)c1F
- remaining at 0.5 h [1]: 3%
- Ki [2]: > 50 µM
- Ki (Interstitial collagenase): > 50 µM
- Stability (Plasma): 61%
- IC50 [3]: 0.79 µM
- logD [4]: 3.1
- Stability [5]: 76%
- IC50 (Cytochrome P450 2D6): 0.23 µM
- CC50 (RAW264.7): 26 µM
- Ki (Stromelysin-1): > 50 µM
- Survival increase (active/not active) (Rattus norvegicus [7]): inactive
- Ki [8]: > 50 µM
- Ki [9]: > 50 µM

Compound: Cc1cc(C[C@H](CCCCNCc2ccc(F)cc2)C(=O)NO)cc(C)c1F
- remaining at 0.5 h [1]: 18%
- Ki [2]: > 50 µM
- Ki (Interstitial collagenase): > 50 µM
- Stability (Plasma): 100%
- IC50 [3]: 4.65 µM
- logD [4]: 2.2
- Stability [5]: 79%
- IC50 (Cytochrome P450 2D6): 0.02 µM
- inhibition (Rattus norvegicus [6]): Active
- CC50 (RAW264.7): 16 µM
- Ki (Stromelysin-1): > 50 µM
- Survival increase (active/not active) (Rattus norvegicus [7]): Active
- Ki [8]: > 50 µM
- Ki [9]: > 50 µM

Compound: Cc1cc(C[C@H](CCCCN[C@H](C)c2ccc(F)cc2)C(=O)NO)cc(C)c1F
- Ki (Lethal factor): 0.3 nM

Compound: Cc1cc(C[C@H](CCCCN[C@@H](C)c2ccc(F)cc2)C(=O)NO)cc(C)c1F
- Ki (Lethal factor): 0.49 nM

Compound: CC[C@@H](NCCCC[C@@H](Cc1cc(C)c(F)c(C)c1)C(=O)NO)c1ccc(F)cc1
- Ki (Lethal factor): 0.04 nM

Compound: CC[C@H](NCCCC[C@@H](Cc1cc(C)c(F)c(C)c1)C(=O)NO)c1ccc(F)cc1
- Ki (Lethal factor): 0.11 nM

Compound: Cc1cc(C[C@H](CCCCN[C@H](CC(C)C)c2ccc(F)cc2)C(=O)NO)cc(C)c1F
- Ki (Lethal factor): 0.23 nM

Compound: Cc1cc(C[C@H](CCCCN[C@@H](CC(C)C)c2ccc(F)cc2)C(=O)NO)cc(C)c1F
- Ki (Lethal factor): 1.3 nM

Compound: Cc1cc(C[C@H](CCCCN[C@H](Cc2ccccc2)c2ccc(F)cc2)C(=O)NO)cc(C)c1F
- Ki (Lethal factor): 0.6 nM

Compound: Cc1cc(C[C@H](CCCCN[C@@H](Cc2ccccc2)c2ccc(F)cc2)C(=O)NO)cc(C)c1F
- Ki (Lethal factor): 2 nM

Compound: CCC(NCCCC[C@@H](Cc1cc(C)c(F)c(C)c1)C(=O)NO)c1ccc(F)cc1 (mixture of isomers)
- remaining at 0.5 h [1]: 55%
- Ki [2]: > 50 µM
- Ki (Interstitial collagenase): > 50 µM
- Stability (Plasma): 95%
- logD [4]: 2.9
- inhibition (Rattus norvegicus [10]): Active
- Stability [5]: 100%
- IC50 (Cytochrome P450 2D6): 0.08 µM
- inhibition (Rattus norvegicus [6]): Active
- CC50 (RAW264.7): 15 µM
- Ki (Stromelysin-1): > 50 µM
- Survival increase (active/not active) (Rattus norvegicus [7]): Active
- Ki [8]: > 50 µM
- Ki (Lethal factor): 0.31 nM
- Ki [9]: > 50 µM

Compound: CCC(NCCCC[C@@H](Nc1cc(C)c(F)c(C)c1)C(=O)NO)c1ccc(F)cc1 (mixture of isomers)
- remaining at 0.5 h [1]: 75%
- Ki [2]: > 50 µM
- Ki (Interstitial collagenase): > 50 µM
- Stability (Plasma): 84%
- IC50 [3]: 0.95 µM
- logD [4]: 3.3
- inhibition (Rattus norvegicus [10]): inactive
- Stability [5]: 74%
- IC50 (Cytochrome P450 2D6): 0.24 µM
- inhibition (Rattus norvegicus [6]): Active
- CC50 (RAW264.7): 32 µM
- Ki (Stromelysin-1): > 50 µM
- Survival increase (active/not active) (Rattus norvegicus [7]): Active
- Ki [8]: > 50 µM
- Ki (Lethal factor): 0.17 nM
- Ki [9]: > 50 µM

Compound: CCC(NCCCC[C@@H](Oc1cc(C)c(F)c(C)c1)C(=O)NO)c1ccc(F)cc1 (mixture of isomers)
- remaining at 0.5 h [1]: 7%
- Ki [2]: > 50 µM
- Ki (Interstitial collagenase): > 50 µM
- Stability (Plasma): 38%
- logD [4]: 3.3
- Stability [5]: 75%
- CC50 (RAW264.7): 21 µM
- Ki (Stromelysin-1): > 50 µM
- Survival increase (active/not active) (Rattus norvegicus [7]): Active
- Ki [8]: > 50 µM
- Ki (Lethal factor): 1 nM
- Ki [9]: > 50 µM

Compound: CCC(NCCCC[C@@H](C[C@@H](OC)c1ccc(F)cc1)C(=O)NO)c1ccc(F)cc1 (mixture of isomers)
- remaining at 0.5 h [1]: 75%
- Ki [2]: 11 µM
- Ki (Interstitial collagenase): 47 µM
- Stability (Plasma): 94%
- logD [4]: 2.9
- Cmax (Oryctolagus cuniculus [11]): 1300 nM
- Stability [5]: 100%
- IC50 (Cytochrome P450 2D6): 0.16 µM
- AUC (Oryctolagus cuniculus [12]): 2637.6 ng·h/mL
- inhibition (Rattus norvegicus [6]): Active
- CC50 (RAW264.7): 35 µM
- Ki (Stromelysin-1): 31 µM
- Tmax (Oryctolagus cuniculus [13]): 0.3 h
- Survival increase (active/not active) (Rattus norvegicus [7]): Active
- beta t1/2 (Oryctolagus cuniculus [14]): 5.3 h
- Ki [8]: 12 µM
- Ki (Lethal factor): 0.27 nM
- Ki [9]: > 50 µM
- concentration at 12 h [15]: 79 nM
